Data as given in ChEMBL document CHEMBL4732034, “Amino alcohol acrylonitriles as broad spectrum and tumour selective cytotoxic agents” (RSC Med Chem, 2021).

Legend:
MCF7 = assay: Cytotoxicity against human MCF-7 cells assessed as growth inhibition measured after 72 hrs by SRB assay; format: functional
Method in brief: (§1)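 Cancer lines were kept in DMEM with 10% FBS and glutamine at 37 °C, 5% CO2, and seeded at 2500–4000 cells per well in duplicate. Compound (from 40 mM DMSO stocks) was added 24 h after plating and left for 72 h. Cells were TCA-fixed, stained with SRB and read at 540 nm. GI50 came from an eight-point dose-response, using the change from day-0 optical density, with three to four independent replicates.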

[1] = Cytotoxicity against human MCF10A cells assessed as growth inhibition measured after 72 hrs by SRB assay; format: cell-based, MCF-10A
NCI-H460 = assay: Cytotoxicity against human H460 cells assessed as growth inhibition measured after 72 hrs by SRB assay; format: functional; method in brief: as §1
MIA PaCa-2 = assay: Cytotoxicity against human MIA cells assessed as growth inhibition measured after 72 hrs by SRB assay; format: functional; method in brief: as §1
A2780 = assay: Cytotoxicity against human A2780 cells assessed as growth inhibition measured after 72 hrs by SRB assay; format: functional; method in brief: as §1
[2] = Cytotoxicity against human SJG2 cells assessed as growth inhibition measured after 72 hrs by SRB assay; format: functional; settings: SJ-G2; method in brief: as §1
HT-29 = assay: Cytotoxicity against human HT29 cells assessed as growth inhibition measured after 72 hrs by SRB assay; format: functional; method in brief: as §1
BE(2)-C = assay: Cytotoxicity against human BE2C cells assessed as growth inhibition measured after 72 hrs by SRB assay; format: functional; method in brief: as §1
U-87 MG = assay: Cytotoxicity against human U87 cells assessed as growth inhibition measured after 72 hrs by SRB assay; format: functional, U-87MG ATCC; method in brief: as §1
DU-145 = assay: Cytotoxicity against human DU-145 cells assessed as growth inhibition measured after 72 hrs by SRB assay; format: functional; method in brief: as §1
A-431 = assay: Cytotoxicity against human A431 cells assessed as growth inhibition measured after 72 hrs by SRB assay; format: functional; method in brief: as §1

| Structure (SMILES) | GI50 (MCF7) | GI50 at 72 h [1] | GI50 (NCI-H460) | GI50 (MIA PaCa-2) | GI50 (A2780) | GI50 [2] | GI50 (HT-29) | GI50 (BE(2)-C) | GI50 (U-87 MG) | GI50 (DU-145) | GI50 (A-431) |
| --- | --- | --- | --- | --- | --- | --- | --- | --- | --- | --- | --- |
| N#C/C(=C\c1ccc(OCC(O)CN2CCN(c3ccc([N+](=O)[O-])cc3)CC2)cc1)c1ccc(Cl)c(Cl)c1 (racemic) | > 50 µM | > 50 µM | > 50 µM | > 50 µM | > 50 µM | > 50 µM | > 50 µM | > 50 µM | > 50 µM | > 50 µM | > 50 µM |
| Cc1ccc(N2CCN(CC(O)COc3ccc(/C=C(\C#N)c4ccc(Cl)c(Cl)c4)cc3)CC2)cc1 (racemic) | 2.3 µM | 3.5 µM | 2.5 µM | 3 µM | 3 µM | 2.9 µM | 2.6 µM | 2.7 µM | 6 µM | 2.7 µM | 3.1 µM |
| N#C/C(=C\c1ccc(OCC(O)CNC2CCCCC2)cc1)c1ccc(Cl)c(Cl)c1 (racemic) | 2.7 µM | 2.8 µM | 2.2 µM | 2.7 µM | 2.9 µM | 2.7 µM | 2 µM | 2.8 µM | 2.8 µM | 2.4 µM | 2.2 µM |
| N#C/C(=C\c1ccc(OCC(O)CNc2ccc(Cl)cc2)cc1)c1ccc(Cl)c(Cl)c1 (racemic) | 11 µM | 17 µM | 11 µM | 14 µM | 10 µM | 15 µM | 7 µM | 14 µM | 16 µM | 15 µM | 15 µM |
| N#C/C(=C\c1ccc(OCC(O)CNc2ccc(Br)cc2)cc1)c1ccc(Cl)c(Cl)c1 (racemic) | 5.3 µM | 13 µM | 6.8 µM | 11 µM | 10 µM | 11 µM | 6 µM | 11 µM | 16 µM | 13 µM | 11 µM |
| N#C/C(=C\c1ccc(OCC(O)CN2CCN(c3ccccc3)CC2)cc1)c1ccc(Cl)c(Cl)c1 (racemic) | 4.1 µM | 4.8 µM | 4 µM | 5.7 µM | 6.3 µM | 9 µM | 3.3 µM | 16 µM | 5.4 µM | 3.5 µM | 6.3 µM |
| N#C/C(=C\c1ccc(OCC(O)CN2CCN(c3ccc(C(F)(F)F)cc3)CC2)cc1)c1ccc(Cl)c(Cl)c1 (racemic) | > 50 µM | > 50 µM | > 50 µM | > 50 µM | > 50 µM | > 50 µM | – | > 50 µM | > 50 µM | > 50 µM | > 50 µM |
| N#C/C(=C\c1ccc(OCC(O)CN2CCN(c3ccc(Cl)cc3)CC2)cc1)c1ccc(Cl)c(Cl)c1 (racemic) | 15 µM | 18 µM | 28 µM | 17 µM | 15 µM | 24 µM | 9 µM | > 50 µM | > 50 µM | 32 µM | 27 µM |
| CC(=O)c1ccc(N2CCN(CC(O)COc3ccc(/C=C(\C#N)c4ccc(Cl)c(Cl)c4)cc3)CC2)cc1 (racemic) | 11 µM | 7.5 µM | > 50 µM | > 50 µM | 40 µM | > 50 µM | 7.7 µM | > 50 µM | > 50 µM | 12 µM | 30 µM |
| Cc1ccc(CN2CCN(CC(O)COc3ccc(/C=C(\C#N)c4ccc(Cl)c(Cl)c4)cc3)CC2)cc1 (racemic) | 1.7 µM | 2.4 µM | 2.7 µM | 2.6 µM | 1.5 µM | 2.4 µM | 1.4 µM | 2 µM | 3.6 µM | 4.5 µM | 2.4 µM |
